Measurements as given in ChEMBL document CHEMBL6083209, “Pyridazinone-based derivatives as anticancer agents endowed with anti-microbial activity: molecular design, synthesis, and biological investigation” (RSC Med Chem, 2024).
Converted amounts (≈) assume the structure as drawn. One block for each compound: values may come before it.

What was measured:
Candida albicans = assay: Antimicrobial activity against Candida albicans ATCC 10231 by broth microdilution method
SK-OV-3 = assay: Antiproliferative activity against human SK-OV-3 cells assessed as growth inhibition at 10 uM incubated for 48 hrs by SRB method; format: functional; conditions: read-out: GI
Outline: (§1)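 NCI-60 one-dose screen at 10 μM. Cells were grown in RPMI 1640 with 5% FBS and 2 mM L-glutamine and plated at 5000–40 000 cells/well for 24 h. Drug exposure was 48 h at 37 °C, 5% CO2. Cells were fixed with TCA, stained with 0.4% SRB and read at 515 nm. Growth is expressed as percent of untreated control and time-zero plates.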

CAKI-1 = assay: Antiproliferative activity against human CAKI-1 cells assessed as growth inhibition incubated for 48 hrs by SRB method; format: functional
Outline: (§2)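 NCI-60 five-dose screen at 0.01, 0.1, 1, 10 and 100 μM, triplicate wells per dose. Cells were in RPMI 1640 with 5% FBS and 2 mM L-glutamine, pre-grown 24 h and then treated for 48 h at 37 °C. Read-out was TCA fixation and SRB absorbance at 515 nm.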

Escherichia coli = assay: Antimicrobial activity against Escherichia coli ATCC 25922 by broth microdilution method
LOX IMVI = assay: Antiproliferative activity against human LOX IMVI cells assessed as growth inhibition at 10 uM incubated for 48 hrs by SRB method; format: functional; conditions: read-out: GI
Outline: as §1

NCI-H226 = assay: Antiproliferative activity against human NCI-H226 cells assessed as growth inhibition at 10 uM incubated for 48 hrs by SRB method; format: functional; conditions: read-out: GI
Outline: as §1

UACC-257 = assay: Antiproliferative activity against human UACC-257 cells assessed as growth inhibition incubated for 48 hrs by SRB method; format: functional
Outline: as §2

MDA-MB-468 [1] = assay: Antiproliferative activity against human MDA-MB-468 cells assessed as growth inhibition incubated for 48 hrs by SRB method; format: functional
Outline: as §2

Staphylococcus aureus [2] = assay: Antimicrobial activity against Staphylococcus aureus ATCC 29213 by broth microdilution method
PC-3 = assay: Antiproliferative activity against human PC-3 cells assessed as growth inhibition incubated for 48 hrs by SRB method; format: functional
Outline: as §2

SK-MEL-28 = assay: Antiproliferative activity against human SK-MEL-28 cells assessed as growth inhibition incubated for 48 hrs by SRB method; format: functional
Outline: as §2

HOP-92 [3] = assay: Antiproliferative activity against human HOP-92 cells assessed as growth inhibition incubated for 48 hrs by SRB method; format: functional
Outline: as §2

SN12C = assay: Antiproliferative activity against human SN12C cells assessed as growth inhibition incubated for 48 hrs by SRB method; format: functional
Outline: as §2

SF-268 = assay: Antiproliferative activity against human SF-268 cells assessed as growth inhibition incubated for 48 hrs by SRB method; format: functional
Outline: as §2

SNB-75 = assay: Antiproliferative activity against human SNB-75 cells assessed as growth inhibition incubated for 48 hrs by SRB method; format: functional
Outline: as §2

NCI-H23 = assay: Antiproliferative activity against human NCI-H23 cells assessed as growth inhibition incubated for 48 hrs by SRB method; format: functional
Outline: as §2

EKVX = assay: Antiproliferative activity against human EKVX cells assessed as growth inhibition incubated for 48 hrs by SRB method; format: functional
Outline: as §2

M14 = assay: Antiproliferative activity against human M14 cells assessed as growth inhibition incubated for 48 hrs by SRB method; format: functional
Outline: as §2

DU-145 = assay: Antiproliferative activity against human DU-145 cells assessed as growth inhibition at 10 uM incubated for 48 hrs by SRB method; format: functional; conditions: read-out: GI
Outline: as §1

MDA-MB-468 [4] = assay: Antiproliferative activity against human MDA-MB-468 cells assessed as growth inhibition at 10 uM incubated for 48 hrs by SRB method; format: functional; conditions: read-out: GI
Outline: as §1

HOP-62 = assay: Antiproliferative activity against human HOP-62 cells assessed as growth inhibition at 10 uM incubated for 48 hrs by SRB method; format: functional; conditions: read-out: GI
Outline: as §1

SK-MEL-2 = assay: Antiproliferative activity against human SK-MEL-2 cells assessed as growth inhibition incubated for 48 hrs by SRB method; format: functional
Outline: as §2

A549 = assay: Antiproliferative activity against human A549 cells assessed as growth inhibition at 10 uM incubated for 48 hrs by SRB method; format: functional; conditions: read-out: GI
Outline: as §1

UO-31 = assay: Antiproliferative activity against human UO-31 cells assessed as growth inhibition at 10 uM incubated for 48 hrs by SRB method; format: functional; conditions: read-out: GI
Outline: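 NCI-60 one-dose screen at 10 μM. Cells grown in RPMI 1640 with 5% FBS and 2 mM L-glutamine, plated at 5000–40 000 cells/well and preincubated 24 h at 37 °C, 5% CO2. Drug exposure 48 h. Fixed with TCA and stained with 0.4% SRB, absorbance read at 515 nm. Percent growth calculated against untreated control and time-zero plates.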

NCI/ADR-RES = assay: Antiproliferative activity against human NCI-ADR-RES cells assessed as growth inhibition at 10 uM incubated for 48 hrs by SRB method; format: functional; conditions: read-out: GI
Outline: as §1

OVCAR-8 = assay: Antiproliferative activity against human OVCAR-8 cells assessed as growth inhibition incubated for 48 hrs by SRB method; format: functional
Outline: as §2

U-251 = assay: Antiproliferative activity against human U-251 cells assessed as growth inhibition at 10 uM incubated for 48 hrs by SRB method; format: functional; conditions: read-out: GI
Outline: as §1

MCF7 [5] = assay: Antiproliferative activity against human MCF7 cells assessed as growth inhibition incubated for 48 hrs by SRB method; format: functional
Outline: as §2

BT-549 = assay: Antiproliferative activity against human BT-549 cells assessed as growth inhibition at 10 uM incubated for 48 hrs by SRB method; format: functional; conditions: read-out: GI
Outline: as §1

MCF7 [6] = assay: Antiproliferative activity against human MCF7 cells assessed as growth inhibition at 10 uM incubated for 48 hrs by SRB method; format: functional; conditions: read-out: GI
Outline: as §1

HOP-92 [7] = assay: Antiproliferative activity against human HOP-92 cells assessed as growth inhibition at 10 uM incubated for 48 hrs by SRB method; format: functional; conditions: read-out: GI
Outline: as §1

UACC-62 = assay: Antiproliferative activity against human UACC-62 cells assessed as growth inhibition incubated for 48 hrs by SRB method; format: functional
Outline: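 NCI-60 five-dose screen at 0.01, 0.1, 1, 10 and 100 μM, triplicate wells per dose. Cells grown in RPMI 1640/5% FBS, preincubated 24 h, then exposed 48 h at 37 °C. TCA fixation, SRB stain, A515.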

786-0 = assay: Antiproliferative activity against human 786-0 cells assessed as growth inhibition at 10 uM incubated for 48 hrs by SRB method; format: functional; conditions: read-out: GI
Outline: as §1

SF-295 = assay: Antiproliferative activity against human SF-295 cells assessed as growth inhibition incubated for 48 hrs by SRB method; format: functional
Outline: as §2

Staphylococcus aureus [8] = assay: Antimicrobial activity against Staphylococcus aureus ATCC 29213; format: functional

- MIC (Candida albicans): 512 µg/mL (≈ 1200 µM)
- MIC (Escherichia coli): 512 µg/mL (≈ 1200 µM)
- GI50 (MDA-MB-468 [1]): 1660 nM
- MIC (Staphylococcus aureus [2]): 128 µg/mL (≈ 300 µM)
- GI50 (PC-3): 3630 nM
- GI50 (SK-MEL-28): 2000 nM
- GI50 (NCI-H23): 3540 nM
- GI50 (SK-MEL-2): 1860 nM
- GI50 (OVCAR-8): 3470 nM
- GI50 (MCF7 [5]): 2440 nM
Structure (SMILES): O=c1ccc(/C=C/c2ccc(NC(=S)Nc3cccc(Br)c3)cc2)n[nH]1
- inhibition of growth at 10 µM (SK-OV-3): 82.6%
- GI50 (CAKI-1): 2570 nM
- inhibition of growth at 10 µM (LOX IMVI): 88.8%
- inhibition of growth at 10 µM (NCI-H226): 88.2%
- GI50 (UACC-257): 3240 nM
- GI50 (HOP-92 [3]): 2510 nM
- GI50 (SN12C): 3020 nM
- GI50 (SF-268): 2820 nM
- GI50 (SNB-75): 3980 nM
- GI50 (EKVX): 3540 nM
- GI50 (M14): 2570 nM
- inhibition of growth at 10 µM (DU-145): 91.5%
- inhibition of growth at 10 µM (MDA-MB-468 [4]): 88.1%
- inhibition of growth at 10 µM (HOP-62): 98.1%
- inhibition of growth at 10 µM (A549): 74%
- inhibition of growth at 10 µM (UO-31): 76.2%
- inhibition of growth at 10 µM (NCI/ADR-RES): 85.7%
- inhibition of growth at 10 µM (U-251): 100%
- inhibition of growth at 10 µM (BT-549): 95.5%
- inhibition of growth at 10 µM (MCF7 [6]): 72.7%
- inhibition of growth at 10 µM (HOP-92 [7]): 100%
- GI50 (UACC-62): 2340 nM
- inhibition of growth at 10 µM (786-0): 88.2%
- GI50 (SF-295): 2690 nM

Structure (SMILES): O=C(Nc1ccc(Cl)cc1)Nc1ccc(Cl)c(Cl)c1 [TRICLOCARBAN]
- MIC (Staphylococcus aureus [8]): 16 µg/mL (≈ 50.7 µM)
